Laboratory results as given in ChEMBL document CHEMBL1777721, “Phenolic compounds with NF-κB inhibitory effects from the fungus Phellinus baumii” (Bioorg Med Chem Lett, 2011).

Experiments:
[1] = tested on: LNCaP; assay: Inhibition of LPS-induced NF-kappaB-dependent reporter gene transcription in androgen-sensitive human LNCap cells; type: cell-based; conditions: for inhibition: dose or concentration not given here
Method in brief: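 Luciferase NF-κB reporter assay in androgen-sensitive LNCaP prostate cancer cells. Cells were pretreated with the test compound, then stimulated with LPS to activate NF-κB. Reporter activity was read at three concentrations and expressed as percent reduction of the LPS-induced signal.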

[2] = Inhibition of basal NF-kappaB-dependent reporter gene transcription in androgen-insensitive human PC3 cells
[3] = Homo sapiens, PC-3, read-out: IC50

Structure (SMILES)	Activity [1]	inhibition [1]	IC50 [2, 3]	IC50 ([2]; pc-3)
O=C1C[C@H](c2ccc(O)cc2)Oc2cc(O)c(Cc3ccccc3O)c(O)c21 [PHELLIGRIN A]	Dose-dependent effect	18.4%	54.5 µM	–
COc1cc(O)c2c(c1Cc1ccccc1O)O[C@H](c1ccc(O)cc1)CC2=O	–	–	22.5 µM	–
O=C1C[C@@H](c2ccc(O)cc2)Oc2cc(O)c(Cc3ccccc3O)c(O)c21	–	–	54.5 µM	–
CCOC(=O)/C(=C\c1ccc(O)c(O)c1)c1c(O)cc(/C=C/c2ccc(O)c(O)c2)oc1=O [PHELLIBAUMIN E]	–	–	52.9 µM	–
O=c1oc2cc(-c3c(-c4ccc(O)c(O)c4)oc4cc(/C=C/c5ccc(O)c(O)c5)oc(=O)c34)oc(=O)c2c2cc(O)c(O)cc12 [PHELLIGRIDIN H]	–	–	84.9 µM	–
O=c1oc(/C=C/c2ccc(O)c(O)c2)cc2oc3cc(O)c(O)cc3c12 [PHELLIBAUMIN A]	–	–	53 µM	–
CC(=O)/C(=C\c1ccc(O)c(O)c1)c1c(O)cc(/C=C/c2ccc(O)c(O)c2)oc1=O [INTERFUNGIN B]	–	–	71.2 µM	–
O=C(O)CC1Oc2cc(/C=C/c3ccc(O)c(O)c3)oc(=O)c2-c2cc(O)c(O)cc21 (stereo not given) [PHELLIBAUMIN B]	–	–	41.4 µM	–
O=C(O)/C(=C\c1ccc(O)c(O)c1)c1c(O)cc(/C=C/c2ccc(O)c(O)c2)oc1=O [PHELLIBAUMIN D]	–	–	74.6 µM	–
COc1cc2c(c(O)c1Cc1ccccc1O)C(=O)C[C@@H](c1ccc(O)cc1)O2	–	–	36.4 µM	–
O=c1oc2cc(O)c1-c1cc(O)c(O)cc1/C=C/c1cc3c(c(=O)o1)[C@H](c1cc(O)c(c(=O)o1)-c1cc(O)c(O)cc1/C=C/c1cc4c(c(=O)o1)[C@H]2[C@@H](c1ccc(O)c(O)c1)O4)[C@@H](c1ccc(O)c(O)c1)O3 [PHELLIGRIDIMER A]	–	–	–	Not Active
COc1cc2c(c(O)c1Cc1ccccc1O)C(=O)C[C@H](c1ccc(O)cc1)O2	Dose-dependent effect	35%	36.4 µM	–
COc1cc(O)c2c(c1Cc1ccccc1O)O[C@@H](c1ccc(O)cc1)CC2=O [METHYLPHELLIGRIN B]	Dose-dependent effect	62.5%	22.5 µM	–
O=c1oc(/C=C/c2ccc(O)c(O)c2)cc(O)c1/C(=C/c1ccc(O)c(O)c1)c1cc2oc(=O)c3cc(O)c(O)cc3c2c(=O)o1 [PHELLIBAUMIN C]	–	–	62.3 µM	–
